APP 5UTR inh – APP translation inhibition | hit rate 0.82% among 190,000 | AID 1285 | inhibition, % at 2 µM | SH-SY5Y APP 5'UTR-luciferase reporter, luminescence;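 active = inhibition above a set limit, derived from the sample mean plus 3 SD, cut at about 45% in these data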
Ba/F3 V617F tox – lowers viability of Ba/F3 cells expressing EpoR and JAK2V617F | ATP luminescence | inhibition, % at 5.6 µM | hit rate 1.1% among 220,000;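 active = inhibition above the campaign mean plus 3 SD over all tested compounds, cut at about 24% in these data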;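 note: cytokine-independent growth of Ba/F3 cells driven by EpoR plus mutant JAK2; 0% = DMSO-treated cells and 100% = JAK inhibitor I control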
BaF3 tox – reduces parental Ba/F3 cell viability, JAK2V617F counter-screen; hit rate 1.1% among 220,000; inhibition, % at 5.6 µM; CellTiter-Glo ATP luminescence; AID 1486;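 active = inhibition above a per-campaign cutoff, the mean inhibition of all tested compounds plus 3 SD, cut at about 27% in these data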;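 note: 0% = DMSO wells and 100% = JAK Inhibitor I control wells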
L major viab – Leishmania major promastigote growth inhibition | AID 1063 | hit rate 9% among 200,000 | Leishmania major promastigotes, resazurin fluorescence viability | inhibition, % at 10 µM; in the data active = inhibition above about 50%;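 note: promastigotes grown with compound for 44 hours at 28 °C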
b-catenin transl – beta-catenin nuclear translocation modulation | HeLa beta-catenin nuclear translocation, immunofluorescence imaging | nuclear translocation activity, % at 5 µM | hit rate 0.3% among 190,000;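 active = nuclear translocation activity above 50% at 5 µM, with a well cell count of 50 or more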;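 note: per-cell ratio of nuclear to cytoplasmic median beta-catenin stain intensity; plate controls were DMSO negative control for no effect and GSK-3 inhibitor IX positive control for full effect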
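Assay system: human HeLa cells, native beta-catenin; doses: 5 µM primary, 0.02–20 µM confirmation; incubation: compound treatment 24 h, 37°C, 5% CO2; technique: fluorescence imaging of beta-catenin antibody stain plus DAPI; measure: % activation, nuclear-to-cytoplasmic median beta-catenin signal ratio per cell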
MT stabilizer – stabilizes microtubules in HeLa cells; HeLa tubulin immunostaining HCS, 24 h; share of cells brighter than vehicle mean+2SD; % tubulin-high responders, % at 10 µM; hit rate 0.83% among 200,000; AID 2205;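 active = plate Z-score above 3 for both tubulin-high and condensed-nucleus cell shares, with cell loss under 80%, at 10 µM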;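 note: anti alpha tubulin signal scored within the nucleus-defined area of each cell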
* = called active by the depositor; x = no result given. A selection: hits, their analogues and other compounds. The true share with any hit is near 9.6%.

SMILES	APP 5UTR inh	Ba/F3 V617F tox	BaF3 tox	L major viab	b-catenin transl	MT stabilizer
CCCCn1c(O)c(N=Nc2ccccn2)c2ccccc21	10	1	3	66*	-1	2
O=[N+]([O-])c1ccc(Sc2nccn2Cc2ccccc2)c([N+](=O)[O-])c1	-15	3	8	101*	-1	5
O=C(Cc1ncc(C(F)(F)F)cc1Cl)N1CCN(c2ccc(F)cc2)CC1	-14	3	8	-4	-1	2
O=C(COc1ccccc1[N+](=O)[O-])N/N=C/c1ccc(OC(=O)c2ccco2)cc1	-5	0	4	-1	2	1
CCc1ccc(-c2c(C)sc(NC(=O)C3CCC3)c2C#N)cc1	-9	0	6	50*	-1	2
Cc1ccc(N=Cc2cc3c(cc2O)OC(N)=C(C#N)C3c2ccccc2)cc1 (stereo not drawn)	-9	-1	4	2	0	7
CC(C)COC(=O)Nc1nnc(SCCOc2ccccc2)s1	-28	-5	0	-4	1	2
O=C(CN1C(=O)c2ccccc2S1(=O)=O)NC1CCCC1	-2	0	3	-5	-2	6
CC(C(=O)N(C)Cc1ccccc1)N1CCN(C/C=C/c2ccccc2)CC1 (stereo not drawn)	x	-3	0	x	-1	x
COc1ccc(N2C(=O)CC(Sc3n[nH]c(-c4ccccc4)n3)C2=O)cc1 (stereo not drawn)	x	-8	-3	x	0	x
CCn1c(SCC(=O)Nc2nc(C)c(C)s2)nc2cccnc21	-12	-1	0	92*	-2	4
Cc1ccc(CN2C3CCCC2CC(NC(=O)c2ccc(C)cc2)C3)cc1 (stereo not drawn)	-1	2	4	81*	0	5
O=C(c1cccs1)N1C(=O)c2cccc3cccc1c23	0	3	3	-5	-2	3
COc1ccc(NC(=O)c2ccc(-c3ccccc3)cc2)cc1S(=O)(=O)N1CCOCC1	-3	1	6	2	0	2
Cc1ccc(-c2c[n+](CC(=O)c3cccs3)c3n2CCC3)cc1	x	33*	62*	x	0	x
CCN1CCN(c2cc(C)c3cc(NC(=S)NCc4cccs4)ccc3n2)CC1	-14	3	9	99*	2	2
CCOC(=O)C1CCN(C/C=C/c2ccccc2OC)CC1	8	-6	0	78*	-1	1
CC(C)CC(=O)NC(=S)Nc1ccc(NC(=O)c2ccco2)cc1	6	0	4	0	0	3
COCCN(C(=O)C(=O)NC1CCCC1)C(C(=O)NC1CCCC1)c1ccccc1F (stereo not drawn)	-8	-2	3	-1	0	3
Nc1ncnc(Oc2cccc3cccnc23)c1[N+](=O)[O-]	0	-1	7	96*	-3	2
COc1ccc(OCc2nnc(SCC(=O)N(C)Cc3ccccc3)n2N)cc1	-1	1	3	-5	-4	6
CCN(CC)C(=O)CN(c1cc2c(cc1OC)oc1ccccc12)S(=O)(=O)c1ccc(C)cc1	18	5	8	69*	3	2
O=C1Nc2ccc(F)cc2C12SCCS2	-9	-1	1	3	4	2
COc1ccc(-n2c(COc3cccc4ccccc34)nnc2SCC(=O)NCc2ccco2)cc1	-4	2	3	98*	-1	6
O=c1c2c3c(sc2nc2n1CCCCC2)CCC3	-8	-2	2	55*	0	1
OC(CNC1CCCCC1)COCCOc1ccc(Br)cc1 (stereo not drawn)	-8	8	13	95*	x	4
CC(=O)c1ccc(NS(=O)(=O)c2ccccc2)cc1	-11	0	-1	8	-2	2
C=CC[n+]1ccn(-c2nc3ccccc3nc2[N-]S(=O)(=O)c2cccs2)c1	x	92*	86*	x	0	x
CCN(CC)CCNC(=O)c1ccc(NC(=O)c2cn(-c3ccccc3)nc2-c2cccs2)cc1	-5	0	6	100*	0	2

Source: PubChem (several laboratories)
